# From PubChem
# A1 apoptosis 2 = blocks A1, raising caspase activity; MEF A1-2A-BIM cells, caspase-Glo luminescence, 3 h; percent of clofoctol response, DMSO zero; caspase activation, % (test concentration not listed); 24,000 tested, under 10 active; in the data active = caspase activation above about 5.9%
#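 Material: mouse embryonic fibroblasts co-expressing A1 and BIM (A1-2A-BIM), primed for A1 dependence / Quantity: 2500 cells/well / Buffer or medium: RPMI-1640 growth medium with 10% FBS / Doses: 50 nL compound per well, pinned / Schedule: 3 h compound exposure at 37 °C / Signal: Caspase-Glo luminescence (DEVD substrate) / Measure: Caspase-3/7 activation, seen as rise in luminescence signal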
# T cruzi HTS = blocks T. cruzi growth inside host cells; activity score (inhibition), % at 5.01 µM; intracellular Trypanosoma cruzi in host cells, plate reader; 4.9% of 22,000 active; in the data active = activity score above about 55%;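 also: parasites and compound incubated about four days before reading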
# INS-1E rescue = INS-1E beta cell protection from cytokine death | INS-1E cytokine-induced death, ATP luminescence, 48 h; normalised: neutral wells 0, positive control 100 | 0.1% of 20,000 active | protection from cytokine-induced ATP loss, % at 10 µM;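 active = mean replicate protection from cytokine-induced ATP loss at least 50% and at least 75% of replicates each reaching 50%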
#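 Material: INS-1E rat cells; Quantity: 8000 cells/well; Buffer or medium: phenol-red-free RPMI with 5% fetal bovine serum; Probe or stimulus: cytokine cocktail of IFN-γ, TNF-α and IL-1β; Compound dosing: single test concentration per compound, delivered by pin transfer; Incubation: 48 h co-treatment, 10 min post-lysis read; Signal: CellTiter-Glo luminescence.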
# A number is an active result; i = inactive; nt = no result shown. The sample as a whole holds a higher share of hits than the screen did.
SMILES,A1 apoptosis 2,T cruzi HTS,INS-1E rescue
C[C@H](CO)N1C[C@H](C)[C@H](CN(C)Cc2ccc(Oc3ccccc3)cc2)Oc2c(NC(=O)c3nc4ccccc4s3)cccc2C1=O,i,59.2,i
C[C@H]1CCCCO[C@@H](CN(C)C(=O)Nc2ccccc2)[C@@H](C)CN([C@@H](C)CO)C(=O)c2cc(NC(=O)Nc3ccc(C(F)(F)F)cc3)ccc2O1,i,nt,nt
C[C@H]1CN([C@@H](C)CO)C(=O)Cc2cc(NC(=O)Nc3ccc4c(c3)OCO4)ccc2O[C@@H]1CN(C)Cc1ccc(C(F)(F)F)cc1,i,71.3,i
C[C@H](CO)N1C[C@H](C)[C@H](CN(C)S(=O)(=O)c2ccc(F)cc2)Oc2c(NC(=O)c3nc4ccccc4s3)cccc2C1=O,nt,61.1,i
C[C@H](CO)N1C[C@H](C)[C@@H](CN(C)C(=O)Nc2ccccc2)Oc2c(NC(=O)Nc3cccc4ccccc34)cccc2C1=O,nt,67.6,i
C[C@H]1CN([C@@H](C)CO)C(=O)c2cccc(NC(=O)Nc3ccc(C(F)(F)F)cc3)c2O[C@H]1CN(C)C(=O)Nc1ccc(C(F)(F)F)cc1,nt,i,i
C[C@H]1CN([C@@H](C)CO)C(=O)Cc2cc(NC(=O)c3ccncc3)ccc2O[C@@H]1CN(C)Cc1ccc(C(=O)Nc2ccccc2N)cc1,i,i,i
COc1ccc(NC(=O)N(C)C[C@@H]2Oc3ncc(-c4ccc(OC)cc4)cc3C(=O)N([C@H](C)CO)C[C@@H]2C)cc1,nt,i,nt
C[C@H]1CN([C@@H](C)CO)C(=O)CCCn2nncc2CO[C@@H]1CN(C)Cc1ccc(C(F)(F)F)cc1,i,i,nt
C[C@@H]1CN([C@H](C)CO)C(=O)c2cccc(NC(=O)c3nc4ccccc4s3)c2O[C@H]1CN(C)Cc1ccc(-c2ccccc2)cc1,i,i,i
COC(=O)CCCCCCC(=O)N/N=C/c1cc(Br)ccc1O,i,i,i
COc1ccc(S(=O)(=O)Nc2ccc3c(c2)C(=O)N([C@H](C)CO)C[C@H](C)[C@@H](CN(C)Cc2ccc(Cl)c(Cl)c2)OCCCC[C@@H](C)O3)cc1,i,73,i
COc1ccc(/C=N/NC(=O)CCCCCC(=O)O)c(O)c1,i,i,i
O=C(CCCCCCC(=O)Nc1ccccc1O)N/N=C/c1ccc(Br)s1,i,i,i
C[C@@H]1CN([C@@H](C)CO)C(=O)c2cc(NS(=O)(=O)c3ccc(Cl)cc3)ccc2O[C@@H]1CN(C)Cc1ccc(-c2ccccc2)cc1,i,69.1,i
C[C@H](CO)N1C[C@H](C)[C@H](CN(C)C(=O)Nc2ccc(F)cc2)OCCCC[C@H](C)Oc2ccc(NC(=O)Nc3ccc(C(F)(F)F)cc3)cc2C1=O,i,nt,nt
O=C(CCCCCCC(=O)Nc1ccccc1O)N/N=C/c1ccc(Br)o1,i,i,i
COc1cc(/C=N/NC(=O)c2ccc(C(=O)NO)cc2)c(Br)cc1O,i,i,i
C[C@H]1CN([C@@H](C)CO)C(=O)c2cc(NS(=O)(=O)c3ccc(Cl)cc3)ccc2O[C@H]1CN(C)S(=O)(=O)c1ccc(Cl)cc1,nt,44.1,nt
C[C@H](CO)N1C[C@H](C)[C@H](CN(C)Cc2ccccc2)Oc2ccc(N(C)C)cc2CC1=O,i,i,i
C[C@H](CO)N1C[C@H](C)[C@@H](CN(C)Cc2ccc(Oc3ccccc3)cc2)Oc2c(NC(=O)NC3CCCCC3)cccc2C1=O,nt,70,i
C[C@H](CO)N1C[C@H](C)[C@H](CN(C)CC2CCCCC2)Oc2ccc(NC(=O)Nc3ccc(C(F)(F)F)cc3)cc2C1=O,i,62,i
O=C(NO)c1ccc(C(=O)N/N=C/c2cc(F)ccc2O)cc1,i,i,i
CC1(C)[C@H]2CC=C(/C=N\NC(=O)c3ccccn3)[C@@H]1C2,i,i,i
C[C@@H]1CN([C@@H](C)CO)C(=O)Cc2cc(NS(=O)(=O)c3ccccc3)ccc2O[C@@H]1CN(C)Cc1ccc(Cl)c(Cl)c1,nt,i,i
C[C@H]1CN([C@@H](C)CO)C(=O)c2cccc(NC(=O)NC3CCCCC3)c2O[C@@H]1CN(C)Cc1ccc(-c2ccccc2)cc1,i,i,i
